The values that follow come from ChEMBL document CHEMBL1149831, “Synthesis of 2-aryl-4-(benzimidazol-2-yl)-1,2-dihydro[1,2,4]triazino-[4,5-a]benzimidazol-1-one derivatives with preferential cytotoxicity against carcinoma cell lines” (Eur J Med Chem, 2008).

Assay type in all cases: functional, cell-based
One assay concerns A549. In words: Cytotoxicity against human A549 cells after 72 hrs by MTT assay. The note with it: A549, 72 h. In outline:
(§1)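 Cells grown in DMEM/RPMI 1640 with 5 g/L glucose, 2 mM glutamine, penicillin/streptomycin, 10% fetal calf serum and NaHCO3. Seeded in 96-well plates and left 24 h at 37 °C, 5% CO2 before compound addition. Exposure then ran 72 h, each concentration in duplicate. MTT added for 1-4 h and formazan dissolved overnight in 10% aq. SDS (pH 5.5). OD read at 540 nm, with IC50 taken from dose-response curves.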

Assay [1] has as its system HCT-116. In words: Cytotoxicity against human HCT116 cells expressing mutant p53 after 72 hrs by MTT assay. The note with it: HCT-116, 72 h. In outline: as §1
(Tetrazolium dyes change colour on reduction, which living cells bring about.)

In a further assay the test system is U-118-MG. In words: Cytotoxicity against human U118Mg cells after 72 hrs by MTT assay. The method in brief:
as §1

A further assay deals with HT-29. In words: Cytotoxicity against human HT29 cells after 72 hrs by MTT assay. The following applies: HT-29, 72 h. In outline:
as §1

For a further assay, the system named is PC-3. In words: Cytotoxicity against human PC3 cells after 72 hrs by MTT assay. The following applies: PC-3, 72 h. In outline:
as §1

Assay [2] has as its system CCRF-CEM. In words: Cytotoxicity against human CEM-DNR bulk cells after 72 hrs by MTT assay. In outline:
as §1

Assay [3] concerns HCT-116. In words: Cytotoxicity against human HCT116 cells expressing wild type p53 after 72 hrs by MTT assay. The following applies: HCT-116, 72 h. The method in brief: as §1
In assay [4] the test system is K562. In words: Cytotoxicity against human K562-Tax cells after 72 hrs by MTT assay. The note with it: K562, 72 h. The method in brief: as §1
Assay [5] has as its system CCRF-CEM. In words: Cytotoxicity against human CEM cells after 72 hrs by MTT assay. In outline:
as §1

Assay [6] has as its system K562. The experiment in a line: Cytotoxicity against human K562 cells after 72 hrs by MTT assay. The note with it: K562, 72 h. In outline: as §1
The subject of a further assay is MCF7. In words: Cytotoxicity against human MCF7 cells after 72 hrs by MTT assay. The note with it: MCF7, 72 h. The method in brief: as §1

On to `Clc1ccc(NN=C(c2nc3ccccc3[nH]2)c2nc3ccccc3[nH]2)cc1`, for which the half-maximal inhibitory concentration (IC50) (in general, the concentration that inhibits the measured activity by half) in the assay with A549 worked out at 2.8 µM; with HCT-116 [1], 16.8 µM; with U-118-MG, 250 µM; in the assay with HT-29, 114 µM; in the assay with PC-3, 250 µM; with CCRF-CEM [2], 112 µM. Moreover, the 50% inhibitory concentration (IC50) in the assay with HCT-116 [3] was found to be 201 µM; with K562 [4] it was 159 µM; with CCRF-CEM [5] it was 42.5 µM; with K562 [6] it was 200 µM; in the assay with MCF7, 140 µM.
For `c1ccc(NN=C(c2nc3ccccc3[nH]2)c2nc3ccccc3[nH]2)cc1`, the half-maximal inhibitory concentration (IC50) came out at 3.8 µM in the assay on A549; 17.6 µM with HCT-116 [1]; 160 µM with U-118-MG; 81.9 µM in the assay on HT-29; 248 µM in the assay with PC-3; 27.9 µM with CCRF-CEM [2]. The 50% inhibitory concentration (IC50) in the assay on HCT-116 [3] was 162 µM; in the assay with K562 [4], 144 µM; in the assay on CCRF-CEM [5] it was 13 µM; with K562 [6] it was 114 µM; in the assay on MCF7, 83.2 µM.
With `O=c1n(-c2ccccc2)nc(-c2nc3ccccc3[nH]2)c2nc3ccccc3n12`, the IC50 in the assay on A549 worked out at 11.5 µM; in the assay on HCT-116 [1], 8.6 µM; with U-118-MG, 12 µM; in the assay with HT-29, 8 µM; with PC-3, 13.6 µM; with CCRF-CEM [2], 45.6 µM. In addition, the concentration for half-maximal inhibition (IC50) in the assay on HCT-116 [3] worked out at 38.1 µM; in the assay with K562 [4], 42.7 µM; in the assay with CCRF-CEM [5] it was 12.2 µM; with K562 [6] it was 23.5 µM; with MCF7 it was 74.8 µM.
Consider `COc1ccc(NN=C(c2nc3ccccc3[nH]2)c2nc3ccccc3[nH]2)cc1`, for which the IC50 was 0.5 µM in the assay on A549; 66.5 µM in the assay with HCT-116 [1]; 250 µM in the assay on U-118-MG; 114 µM in the assay on HT-29; 250 µM in the assay on PC-3; 96.7 µM in the assay with CCRF-CEM [2]. The IC50 in the assay with HCT-116 [3] worked out at 35.7 µM; in the assay on K562 [4], 235 µM; in the assay with CCRF-CEM [5], 10.9 µM; in the assay on K562 [6], 116 µM; in the assay on MCF7, 215 µM.
In the case of `O=[N+]([O-])c1ccc(NN=C(c2nc3ccccc3[nH]2)c2nc3ccccc3[nH]2)cc1`, the IC50 in the assay on A549 stood at 0.7 µM; in the assay on HCT-116 [1], 4.7 µM; in the assay on U-118-MG, 250 µM; in the assay with HT-29 it was 17.7 µM; with PC-3 it was 218 µM; in the assay on CCRF-CEM [2], 140 µM. Moreover, the IC50 worked out at 11.7 µM in the assay with HCT-116 [3]; 101 µM with K562 [4]; 58.4 µM with CCRF-CEM [5]; 190 µM in the assay with K562 [6]; 94.8 µM with MCF7.
On to `Cc1ccc(-n2nc(-c3nc4ccccc4[nH]3)c3nc4ccccc4n3c2=O)cc1`, for which the IC50 is 14.7 µM in the assay on A549; 7.6 µM in the assay with HCT-116 [1]; 17.9 µM in the assay with U-118-MG; 15.2 µM with HT-29; 40.8 µM in the assay with PC-3; 61.2 µM in the assay on CCRF-CEM [2]. Also, the concentration for half-maximal inhibition (IC50) was found to be 7.8 µM with HCT-116 [3]; 20.9 µM in the assay on K562 [4]; 18.5 µM in the assay on CCRF-CEM [5]; 18.3 µM in the assay on K562 [6]; 34.1 µM with MCF7.
As for `O=c1n(-c2ccc(Cl)cc2)nc(-c2nc3ccccc3[nH]2)c2nc3ccccc3n12`, the half-inhibitory concentration (IC50) was 1.2 µM with A549; 2.3 µM in the assay with HCT-116 [1]; 247 µM with U-118-MG; 88.6 µM with HT-29; 242 µM in the assay on PC-3; 51.2 µM in the assay on CCRF-CEM [2]. Also, the IC50 in the assay with HCT-116 [3] is 73.9 µM; in the assay with K562 [4], 167 µM; in the assay with CCRF-CEM [5], 83.6 µM; with K562 [6], 134 µM; in the assay on MCF7 it was 140 µM.
With `CCOC(=O)n1c(-c2nn(-c3ccc(C)cc3)c(=O)n3c2nc2ccccc23)nc2ccccc21`, the IC50 in the assay on A549 stood at 71 µM; with HCT-116 [1] it was 44.4 µM; in the assay with U-118-MG, 147 µM; in the assay with HT-29 it was 96.2 µM; with PC-3, 165 µM; with CCRF-CEM [2] it was 29.6 µM. In addition, the concentration for half-maximal inhibition (IC50) was found to be 46.3 µM in the assay with HCT-116 [3]; 53.7 µM with K562 [4]; 25.5 µM with CCRF-CEM [5]; 140 µM with K562 [6]; 134 µM with MCF7.
Take `CCOC(=O)n1c(-c2nn(-c3ccc(OC)cc3)c(=O)n3c2nc2ccccc23)nc2ccccc21`: the IC50 in the assay on A549 was 44.4 µM; in the assay on HCT-116 [1], 46.3 µM; in the assay with U-118-MG, 54.3 µM; with HT-29, 38.7 µM; with PC-3 it was 145 µM; with CCRF-CEM [2], 111 µM. Further, the half-maximal inhibitory concentration (IC50) with HCT-116 [3] is 42.8 µM; in the assay with K562 [4] it was 7.8 µM; in the assay with CCRF-CEM [5], 31.8 µM; with K562 [6], 14 µM; with MCF7, 51.6 µM.
For the molecule `CCOC(=O)n1c(-c2nn(-c3ccc([N+](=O)[O-])cc3)c(=O)n3c2nc2ccccc23)nc2ccccc21`, the half-maximal inhibitory concentration (IC50) in the assay on A549 was 4.4 µM; with HCT-116 [1], 5.4 µM; with U-118-MG, 6.2 µM; in the assay on HT-29 it was 21.9 µM; in the assay with PC-3, 125 µM; in the assay with CCRF-CEM [2], 224 µM. For the same molecule, the IC50 in the assay with HCT-116 [3] came out at 70.7 µM; with K562 [4], 196 µM; in the assay on CCRF-CEM [5], 155 µM; with K562 [6], 166 µM; in the assay with MCF7 it was 144 µM.
`Cc1ccc(NN=C(c2nc3ccccc3[nH]2)c2nc3ccccc3[nH]2)cc1`: the concentration for half-maximal inhibition (IC50) in the assay on A549 was 0.6 µM; in the assay with HCT-116 [1], 10.5 µM; with U-118-MG, 250 µM; in the assay with HT-29, 95.9 µM; with PC-3 it was 250 µM; with CCRF-CEM [2], 87.6 µM. Also, the IC50 turned out to be 195 µM in the assay on HCT-116 [3]; 239 µM in the assay on K562 [4]; 26.5 µM in the assay with CCRF-CEM [5]; 160 µM with K562 [6]; 95.8 µM in the assay on MCF7.
`CCOC(=O)n1c(-c2nn(-c3ccccc3)c(=O)n3c2nc2ccccc23)nc2ccccc21`: the concentration for half-maximal inhibition (IC50) in the assay on A549 came out at 18 µM; with HCT-116 [1], 10.8 µM; in the assay on U-118-MG, 17.7 µM; with HT-29 it was 15.2 µM; in the assay with PC-3, 37.5 µM; with CCRF-CEM [2], 18.4 µM. In addition, the half-maximal inhibitory concentration (IC50) was 11.4 µM with HCT-116 [3]; 42.2 µM in the assay with K562 [4]; 58.6 µM in the assay on CCRF-CEM [5]; 69.4 µM in the assay on K562 [6]; 35.1 µM in the assay with MCF7.
As for `COc1ccc(-n2nc(-c3nc4ccccc4[nH]3)c3nc4ccccc4n3c2=O)cc1`, the half-inhibitory concentration (IC50) is 8.7 µM with A549; 3.6 µM in the assay with HCT-116 [1]; 10 µM in the assay with U-118-MG; 6 µM with HT-29; 24.6 µM in the assay on PC-3; 35.4 µM in the assay with CCRF-CEM [2]. Also, the IC50 with HCT-116 [3] came to 6.9 µM; in the assay on K562 [4] it was 7.5 µM; with CCRF-CEM [5], 3.5 µM; with K562 [6], 8.7 µM; with MCF7, 10.7 µM.
For the molecule `CCOC(=O)n1c(-c2nn(-c3ccc(Cl)cc3)c(=O)n3c2nc2ccccc23)nc2ccccc21`, the IC50 in the assay with A549 came out at 4 µM; in the assay on HCT-116 [1], 6.4 µM; in the assay on U-118-MG, 12.4 µM; with HT-29, 29.7 µM; in the assay on PC-3, 150 µM; in the assay with CCRF-CEM [2] it was 111 µM. The concentration for half-maximal inhibition (IC50) in the assay on HCT-116 [3] came out at 7.7 µM; in the assay on K562 [4] it was 7.9 µM; with CCRF-CEM [5], 31.8 µM; with K562 [6], 14.1 µM; in the assay on MCF7, 21.3 µM.
Take `O=c1n(-c2ccc([N+](=O)[O-])cc2)nc(-c2nc3ccccc3[nH]2)c2nc3ccccc3n12`: the IC50 came to 2.2 µM in the assay on A549; 250 µM with HCT-116 [1]; 250 µM with U-118-MG; 248 µM in the assay with HT-29; 250 µM in the assay on PC-3; 190 µM with CCRF-CEM [2]. Further, the IC50 in the assay with HCT-116 [3] worked out at 250 µM; in the assay with K562 [4] it was 250 µM; with CCRF-CEM [5], 103 µM; in the assay on K562 [6], 210 µM; in the assay on MCF7, 250 µM.
